# In ChEMBL document CHEMBL2331374, “Novel leucine ureido derivatives as inhibitors of aminopeptidase N (APN)” (Bioorg Med Chem, 2013):
# Legend:
# [1] = molecular target: Histone deacetylase 1/3/5/8 (Homo sapiens, UniProt Q13547+O15379+Q9UQL6+Q9BY41); assay: Inhibition of HDAC1/HDAC3/HDAC5/HDAC8 in human HeLa nuclear extract using Boc-Lys(acetyl)-AMC as substrate incubated for 5 mins prior to substrate measured after 30 mins by spectrophotometric analysis; assay type: protein assay
# [2] = molecular target: T1, Aminopeptidase N (Sus scrofa, UniProt P15145); assay: Inhibition of pig microsomal aminopeptidase N using L-leu-p-nitroanilide as substrate incubated for 5 mins prior to substrate addition measured after 30 mins by spectrophotometric analysis
# T1 sequence (P15145 whole entry): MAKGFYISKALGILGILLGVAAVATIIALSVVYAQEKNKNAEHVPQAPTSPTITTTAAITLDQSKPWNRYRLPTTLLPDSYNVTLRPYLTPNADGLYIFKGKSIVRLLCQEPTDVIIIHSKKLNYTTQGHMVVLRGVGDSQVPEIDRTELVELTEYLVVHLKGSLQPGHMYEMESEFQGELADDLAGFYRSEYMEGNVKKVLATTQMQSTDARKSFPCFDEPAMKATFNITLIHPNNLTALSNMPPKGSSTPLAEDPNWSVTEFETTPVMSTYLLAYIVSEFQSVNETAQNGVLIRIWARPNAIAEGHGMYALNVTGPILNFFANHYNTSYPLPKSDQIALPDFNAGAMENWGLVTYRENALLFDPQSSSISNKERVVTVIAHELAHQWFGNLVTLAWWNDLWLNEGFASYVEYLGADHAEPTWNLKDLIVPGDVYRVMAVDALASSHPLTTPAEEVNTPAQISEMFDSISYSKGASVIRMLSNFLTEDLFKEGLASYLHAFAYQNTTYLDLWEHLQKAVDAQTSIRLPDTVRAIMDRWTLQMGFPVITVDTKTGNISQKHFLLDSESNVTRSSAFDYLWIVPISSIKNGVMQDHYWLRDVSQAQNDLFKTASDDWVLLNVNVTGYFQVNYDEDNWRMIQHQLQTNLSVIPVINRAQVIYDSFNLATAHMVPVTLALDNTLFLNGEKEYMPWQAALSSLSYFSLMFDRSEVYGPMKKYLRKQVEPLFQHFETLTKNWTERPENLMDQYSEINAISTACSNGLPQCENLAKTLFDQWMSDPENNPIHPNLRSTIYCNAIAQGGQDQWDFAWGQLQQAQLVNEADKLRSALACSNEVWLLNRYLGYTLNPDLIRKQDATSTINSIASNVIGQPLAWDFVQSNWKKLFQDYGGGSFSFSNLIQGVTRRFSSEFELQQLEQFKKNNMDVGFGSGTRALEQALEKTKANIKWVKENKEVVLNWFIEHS
# In short: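 Porcine kidney microsomal aminopeptidase in 50 mM PBS, pH 7.2. Compounds at various concentrations preincubated with enzyme 5 min at 37 °C, then L-leu-p-nitroanilide added and incubated 30 min at 37 °C. IC50 from triplicate experiments, mean ± SD.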
# [3] = molecular target: Aminopeptidase N (Homo sapiens, UniProt P15144); assay: Inhibition of aminopeptidase N in human ES2 cells using L-leu-p-nitroanilide as substrate incubated for 5 mins prior to substrate addition measured after 30 mins by spectrophotometric analysis; assay type: cell-based
# In short: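 Whole ES-2 cell suspension in PBS (1 × 10^5 cells/well) used as enzyme source. Compounds at various concentrations preincubated 5 min at 37 °C, then L-leu-p-nitroanilide added and incubated 30 min at 37 °C. IC50 from triplicate experiments, mean ± SD.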
# [4] = system: U-937; assay: Antiproliferative activity against human U937 cells after 48 hrs by MTT assay; assay type: functional, cell-based; details: U-937, 48 h
# In short: (§1)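 Cells grown in RPMI1640 with FBS at 37 °C, 5% CO2; seeded 5000/well, 4 h before adding inhibitor at varied concentrations. After 48 h, 1% MTT added for 4 h, formazan dissolved in DMSO (15 min mixing), OD read at 570 nm. IC50 from three independent experiments, mean values.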
# [5] = Antiproliferative activity against human ES2 cells after 48 hrs by MTT assay; assay type: functional, cell-based; details: ES-2, 48 h; in short: as §1
# Aminopeptidase N (Homo sapiens, UniProt P15144), sequence (P15144 whole entry): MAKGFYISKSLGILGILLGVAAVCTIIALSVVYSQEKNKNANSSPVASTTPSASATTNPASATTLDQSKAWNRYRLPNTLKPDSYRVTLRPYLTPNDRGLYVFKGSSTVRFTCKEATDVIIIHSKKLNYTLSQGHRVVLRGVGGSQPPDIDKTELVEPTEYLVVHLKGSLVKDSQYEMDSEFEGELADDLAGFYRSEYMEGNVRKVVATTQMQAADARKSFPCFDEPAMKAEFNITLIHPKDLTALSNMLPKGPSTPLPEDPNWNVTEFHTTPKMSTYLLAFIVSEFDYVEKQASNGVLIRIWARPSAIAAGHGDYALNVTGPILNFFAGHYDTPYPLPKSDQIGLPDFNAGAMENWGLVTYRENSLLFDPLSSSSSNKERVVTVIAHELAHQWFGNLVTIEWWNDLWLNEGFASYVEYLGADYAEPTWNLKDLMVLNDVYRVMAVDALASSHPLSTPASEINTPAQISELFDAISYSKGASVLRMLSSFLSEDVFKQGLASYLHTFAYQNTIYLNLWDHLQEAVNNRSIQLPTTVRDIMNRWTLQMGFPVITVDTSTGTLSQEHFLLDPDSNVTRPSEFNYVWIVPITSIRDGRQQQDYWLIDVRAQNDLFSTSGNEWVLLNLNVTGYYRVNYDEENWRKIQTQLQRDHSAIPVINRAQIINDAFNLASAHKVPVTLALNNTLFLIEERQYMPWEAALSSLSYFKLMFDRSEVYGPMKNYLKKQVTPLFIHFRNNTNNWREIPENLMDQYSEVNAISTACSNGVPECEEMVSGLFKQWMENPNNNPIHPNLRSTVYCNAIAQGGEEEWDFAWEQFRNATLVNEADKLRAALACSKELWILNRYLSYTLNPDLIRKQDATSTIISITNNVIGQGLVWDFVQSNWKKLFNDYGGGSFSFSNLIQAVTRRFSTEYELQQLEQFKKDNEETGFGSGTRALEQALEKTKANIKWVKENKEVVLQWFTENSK
IC50 [1],IC50 [2],IC50 [3],IC50 [4],Structure (SMILES),IC50 [5]
> 100 µM,1.15 µM,,,CC(C)C[C@H](NC(=O)Nc1ccccc1)C(=O)NO,
> 100 µM,1.9 µM,,,CC(C)C[C@H](NC(=O)Nc1cccc(F)c1)C(=O)NO,
> 100 µM,1.66 µM,,,CC(C)C[C@H](NC(=O)Nc1cccc(Cl)c1)C(=O)NO,
> 100 µM,0.58 µM,,,CC(C)C[C@H](NC(=O)Nc1cccc(Br)c1)C(=O)NO,
> 100 µM,0.24 µM,,,Cc1cccc(NC(=O)N[C@@H](CC(C)C)C(=O)NO)c1,
> 100 µM,1.36 µM,,,COc1cccc(NC(=O)N[C@@H](CC(C)C)C(=O)NO)c1,
> 100 µM,1.97 µM,,,CC(C)C[C@H](NC(=O)Nc1cccc(C(F)(F)F)c1)C(=O)NO,
> 100 µM,1.7 µM,,,CC(C)C[C@H](NC(=O)Nc1cccc(O)c1)C(=O)NO,
> 100 µM,1.38 µM,,,CC(C)C[C@H](NC(=O)NCc1ccccc1F)C(=O)NO,
> 100 µM,0.22 µM,0.65 µM,,CC(C)C[C@H](NC(=O)NCc1ccccc1Cl)C(=O)NO,
> 100 µM,0.13 µM,0.73 µM,,CC(C)C[C@H](NC(=O)NCc1ccccc1Br)C(=O)NO,
> 100 µM,0.9 µM,,,Cc1ccccc1CNC(=O)N[C@@H](CC(C)C)C(=O)NO,
> 100 µM,0.35 µM,,,CC(C)C[C@H](NC(=O)NCc1cccc(Cl)c1)C(=O)NO,
> 100 µM,0.44 µM,,,Cc1cccc(CNC(=O)N[C@@H](CC(C)C)C(=O)NO)c1,
> 100 µM,0.52 µM,,,CC(C)C[C@H](NC(=O)Nc1ccccc1F)C(=O)NO,
> 100 µM,0.093 µM,1.31 µM,> 1000 µM,CC(C)C[C@H](NC(=O)Nc1ccccc1Cl)C(=O)NO,615 µM
> 100 µM,0.06 µM,0.53 µM,> 1000 µM,CC(C)C[C@H](NC(=O)Nc1ccccc1Br)C(=O)NO,405 µM
> 100 µM,0.18 µM,0.61 µM,,Cc1ccccc1NC(=O)N[C@@H](CC(C)C)C(=O)NO,
> 100 µM,0.13 µM,0.7 µM,> 1000 µM,COc1ccccc1NC(=O)N[C@@H](CC(C)C)C(=O)NO,480 µM
> 100 µM,0.79 µM,,,CC(C)C[C@H](NC(=O)Nc1ccccc1C(F)(F)F)C(=O)NO,
> 100 µM,11.9 µM,,,CC(C)C[C@H](NC(=O)Nc1ccccc1O)C(=O)NO,
> 100 µM,,,> 1000 µM,CC(C)C[C@H](NC(=O)[C@@H](O)[C@H](N)Cc1ccccc1)C(=O)O [UBENIMEX],620 µM
